High-throughput results as filed in PubChem BioAssay.
Hits are enriched below; roughly 4.3% of the tested compounds scored in any of these assays.
Yeast lifespan up = extends the lifespan of yeast | S. cerevisiae growth with nicotinamide, OD615; deaD strain in restrictive glucose medium | inhibition of the nicotinamide effect, % at 10 µM | 0.68% of 130,000 active;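 active = inhibition above a set limit, placed 3 SD over the median of all compounds, cut at about 26% in these data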
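assay system = DeaD-strain S. cerevisiae | buffer or medium = restrictive glucose medium | reagent = 1.5 mM nicotinamide | compound = 10 µM single point, 0.25% DMSO | incubation = 48 h compound exposure at 30 °C, humidified | signal = OD615 measurement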
Yeast growth inh = chemicals that inhibit yeast BB579 growth in restrictive medium (lifespan-shortening candidates); S. cerevisiae BB579 growth, OD615, 48 h; inhibition, % at 10 µM; 0.51% of 140,000 active; AID 804;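 active = inhibition above a set limit, 3 SD over the mean compound inhibition, cut at about 44% in these data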
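System: Saccharomyces cerevisiae DeaD strain BB579, replicative lifespan model yeast | Buffer or medium: Restrictive glucose-based CSMM-D medium | Times: 4 h preincubation and 48 h exposure at 30 °C | Detection: OD615 turbidity measurement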
RAM inhibit = inhibitors of the yeast RAM network. 1.8% of 190,000 active. S. cerevisiae dse1pr::URA3 reporter, 5-FOA growth OD615, 2 d; analog-sensitive cbk1-as2 kinase mutant strain. inhibition, % at 50 µM;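 active = inhibition above a set limit, 3 SD over mean compound inhibition, cut at about 8.4% in these data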;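 note: inhibition rescues growth on 5-FOA so higher OD means more RAM inhibition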
WT yeast gro inh = growth inhibition of WT yeast, mitochondrial fusion screen; mitochondrial fusion phenotypic screen, WT strain; inhibition, % at 10 µM; 2.1% of 190,000 active; AID 1362; in the data active = inhibition above about 58%; tested in S. cerevisiae
Of the large screens only hits and unclear results are named; the others gave an inactive call.

CCOC(=O)/C(=C/c1c2ccccc2cc2ccccc12)NC(=O)c1ccccc1	WT yeast gro inh 60
CN(C)CCNC(=O)CNC(=S)N(Cc1ccccc1)Cc1cccnc1	none
O=C(CNc1c(Br)cc(Br)cc1Br)NN=C1CCCCC1	none
O=C(COc1ccc(Cl)cc1)NCCSCc1cccc(Cl)c1	WT yeast gro inh 79.4
O=C(Cc1ccc(Cl)cc1Cl)Nc1ccc(OC(F)F)c(Cl)c1	none
O=C(COc1ccc(-c2ccccc2)cc1)N/N=C/c1cc(O)ccc1Br	WT yeast gro inh 96
CS(=O)(=O)c1cnc(-c2cccnc2)nc1N	none (no result: Yeast lifespan up, Yeast growth inh)
O=c1[nH]c(Nc2ccc(F)cc2)cc2ccccc12	none
O=C(Nc1nnc(CCS(=O)(=O)c2ccc3ccccc3c2)s1)c1cccs1	none
CCC1C/C(=C\c2cccnc2)C(=O)/C(=C/c2cccnc2)C1 (centres undefined)	Yeast lifespan up 84, WT yeast gro inh 64
CCOc1ccc(-c2nn(-c3ccccc3)cc2/C=C2\SC(=S)N(C3CCS(=O)(=O)C3)C2=O)cc1 (centres undefined)	RAM inhibit 9.3
CCN(CC)S(=O)(=O)c1cc(NS(=O)(=O)c2cc(Cl)ccc2Cl)ccc1C	RAM inhibit 11
Nc1nc(SCC(=O)NCc2ccccc2Cl)[nH]c(=O)c1NC(=O)c1ccccc1F	none
COc1ccc(-c2c(C)nn(-c3ccccc3)c2N)cc1OC	none (no result: Yeast lifespan up)
Cc1nn(-c2ccc(F)cc2)c(C)c1/C=C/C(=O)N1CCNC(=O)C1	none (no result: Yeast lifespan up, Yeast growth inh)
CCOc1cccc(C(=O)Nc2ccc(N3CCN(S(C)(=O)=O)CC3)cc2)c1	none
CCC(CC)=C(C#N)C(=O)NC1CCCCC1	none
CCOC(=O)Cc1csc(NC(=O)C(CC(C)C)NC(=O)C2CCCCC2)n1 (centres undefined)	none (no result: Yeast lifespan up, Yeast growth inh)
Fc1ccc(CCNC(=S)Nc2ccc(F)c(Cl)c2)cc1	WT yeast gro inh 77 (no result: Yeast lifespan up, Yeast growth inh)
CCOC(=O)C1=C(O)/C(=C/c2ccc(OCC(=O)O)c(OCC)c2)SC1=Nc1ccc(OC)cc1	RAM inhibit 9.4
Cc1cc(C)cc(NC(=S)N(Cc2ccc(Cl)cc2)Cc2ccc(C(=O)O)cc2)c1	none (no result: Yeast lifespan up, Yeast growth inh)
COc1cc(OC)cc(C(=O)N[C@H](C(=O)OCC(=O)Nc2ccc(OC)c(OC)c2)C(C)C)c1	none (no result: Yeast lifespan up, Yeast growth inh)
CCOc1cc(OCC)cc(C(=O)Nc2cccc(C(C)=O)c2)c1	none
Cc1ccccc1CNC(=O)c1ccc(Cl)c([N+](=O)[O-])c1	none
Cn1c(SCC(=O)c2c(N)n(C)c(=O)n(C)c2=O)nnc1-c1ccccc1F	none (no result: Yeast lifespan up, Yeast growth inh)
FC(F)(F)c1cccc(Cc2noc(CN3CCC(c4ccncc4)CC3)n2)c1	none (no result: Yeast lifespan up, Yeast growth inh)
Oc1ccccc1/C=N/n1c2ccccc2c2ccccc21	RAM inhibit 9.7
CCOC(=O)Cn1nc(C)c(NC(=O)c2ccc([N+](=O)[O-])c(C)c2)c1C	none (no result: Yeast lifespan up, Yeast growth inh)
CC1(C)CCCN(C(=O)N2c3ccccc3Sc3ccccc32)C1	RAM inhibit 11
CCCCOc1ccc(-c2cnc3ccccc3n2)cc1	none
COc1ccc(OCc2nnc(SCC(=O)c3c(N)n(C)c(=O)n(C)c3=O)n2-c2ccccc2F)cc1	RAM inhibit 11 (no result: Yeast lifespan up, Yeast growth inh)
COc1cccc(C(=O)NCC(=O)N/N=C/c2cccs2)c1	none
COc1cccc(NC(=O)CSc2nnc(-c3cc(C)n(-c4ccccc4)c3C)o2)c1	RAM inhibit 9.3
O=C(CCCOc1ccc(Cl)cc1Cl)N1CCCc2ccccc21	WT yeast gro inh 75
Clc1cccc(Cl)c1Cn1cnc2c(N3CCCCCC3)ncnc21	WT yeast gro inh 75
COc1ccc(CCNS(=O)(=O)c2ccc(OC)cc2)cc1	WT yeast gro inh 74
Cc1ccc(Sc2nnc(-c3ccccc3)cc2C#N)cc1	none
Cc1cc(C)c(NC(=O)CSc2nc(COc3ccccc3)nc3ccccc23)c(C)c1	none
CC1(C)CC(=O)C(C=Nc2ccc3[nH]ncc3c2)=C(O)C1	WT yeast gro inh 84
COc1ccc(C(=O)NCc2ccc3[nH]c(C)cc3c2)cc1OC	none (no result: Yeast lifespan up, Yeast growth inh)
Cc1cc(NS(=O)(=O)c2ccc(NC(=S)NC(=O)c3cccnc3)cc2)no1	RAM inhibit 9.3 (no result: Yeast lifespan up, Yeast growth inh)
Cc1nnc(SCC(=O)N2c3ccccc3C(C)(c3ccccc3)CC2(C)C)s1 (centres undefined)	none
CCc1ccc(OCc2n[nH]c(=S)n2C(C)CCCC(C)C)cc1 (centres undefined)	WT yeast gro inh 60 (no result: Yeast lifespan up, Yeast growth inh)
Cc1ccc(C(=O)O/N=C/c2c(C(F)(F)F)nn(C)c2Sc2ccc(Cl)cc2)cc1	RAM inhibit 9.6
Oc1ccc(/C=N/N=C(c2ccccc2)c2ccccc2)c(O)c1O	Yeast growth inh 90.5
COC(=O)c1ccc(OC(=O)c2ccc(OC)cc2)c(OC)c1	none (no result: Yeast lifespan up, Yeast growth inh)
Cn1c(-c2sccc2OCc2ccc(Cl)cc2Cl)n[nH]c1=S	WT yeast gro inh 64 (no result: Yeast lifespan up, Yeast growth inh)
O=C(O)C(Cc1ccccc1)N1C(=O)/C(=C/c2cccc3ccccc23)SC1=S (centres undefined)	none
Cc1cc(C)c2nc(NC(=O)c3cccc(S(=O)(=O)N4CCc5ccccc54)c3)sc2c1	none
Cc1ccc(-n2cc(CNCCCn3ccnc3C)c(-c3ccc(F)cc3)n2)cc1	none (no result: Yeast lifespan up, Yeast growth inh)
COc1ccc(-c2cc(C(F)(F)F)nc(N3CCCCCC3)n2)cc1	RAM inhibit 8.7
Cn1c2ccccc2c2cc(C(=O)O)ccc21	Yeast growth inh 77
CC(=O)OCC(=O)NCC(=O)c1c[nH]c2ccccc12	none
COc1cccc(OC)c1OCCCOc1ccc(C)cc1Br	WT yeast gro inh 66.8
CC(=O)NC(c1cccs1)c1cc([N+](=O)[O-])c2cccnc2c1O (centres undefined)	Yeast growth inh 80
Cc1ccc(N(C(=O)c2nsc(Cl)c2Cl)C(C(=O)NC2CCCC2)c2ccc(O)cc2)cc1C (centres undefined)	none
Cc1c(NC(=O)CSc2nc3c(cnn3-c3ccccc3)c(=O)[nH]2)c(=O)n(-c2ccccc2)n1C	RAM inhibit 11
Oc1cccc(NC(=S)Nc2ccc(SC(F)F)cc2)c1	none
CCOc1cccc(-c2cc(-c3n[nH]c(=S)n3CC)c3ccccc3n2)c1	WT yeast gro inh 67
CC1=C(C#N)C(c2ccccc2)C2=C(N1)c1ccccc1C2=O (centres undefined)	none
O=C(c1cccs1)n1nc(-c2ccccc2)nc1NCc1ccc(F)cc1	RAM inhibit 8.6
CSc1ccc(CN2C(=O)NC3(CCCCCCC3)C2=O)cc1	none (no result: Yeast lifespan up, Yeast growth inh)
CCCCCSc1nc2c(c(=O)[nH]c(=O)n2C)n1C	Yeast lifespan up 58.2
CN(C)CCNC=C(C(=O)Nc1ccc(Cl)cc1Cl)C(=O)Nc1ccc(Cl)cc1Cl	Yeast growth inh 99, RAM inhibit 9.0, WT yeast gro inh 98
Fc1ccc(C(CNC(=S)NC2CCCCC2)N2CCOCC2)cc1 (centres undefined)	none (no result: Yeast lifespan up, Yeast growth inh)
CCn1c(SCC(=O)NC2CCCCC2)nnc1-c1cc2cccc(OC)c2o1	none
COc1cccc(NC(=O)c2cccc(C)c2[N+](=O)[O-])c1	none (no result: Yeast lifespan up, Yeast growth inh)
Cc1ccccc1NC(=O)c1ccc(N/N=C/c2ccccc2O)c([N+](=O)[O-])c1	RAM inhibit 8.7
Fc1ccc(CSc2ncnc3scc(-c4ccccc4)c23)cc1	RAM inhibit 10.3
Nc1c(C(=O)Nc2ccccc2F)sc2nc(-c3ccco3)ccc12	RAM inhibit 9.2
Oc1c(N=Nc2ccccn2)ccc2ccccc12	Yeast growth inh 96
Cc1ccc(-n2nnnc2C(Cl)(Cl)c2nnnn2-c2ccc(C)cc2)cc1	WT yeast gro inh 95
O=C(Nc1nccs1)c1ccc2c(=O)n3c(nc2c1)CCCCC3	Yeast lifespan up 51
